Measurements taken from ChEMBL document CHEMBL1141391 (J Med Chem, 2007).

Tests used:
PC-3 = test: Cytotoxicity against PC3 cell line by MTT assay; format: cell-based; details: Homo sapiens
A2780 = test: Cytotoxicity against A2780 cell line; format: cell-based; details: Homo sapiens
Tubulin (Homo sapiens) = Tubulin (Homo sapiens) (UniProt P68371+Q9H4B7+P0DPH7+P68366+Q13509+Q71U36+P04350+Q3ZCM7+P07437+P68363+Q9BQE3+Q6PEY2+Q13885+Q9BVA1+Q9BUF5); test: Induction of GTP-tubulin polymerization; format: protein-complex assay
In short: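 ED50 for induction of tubulin assembly, read by light scattering at 350 nm or by fluorescence in a 96-well format. GTP-tubulin was used unless otherwise stated. Some samples were run with GDP-tubulin and normalized to the GTP-tubulin scale. Some values are single determinations.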

[1] = Inhibition of growth in epothilone A resistant 1A9-A8 T-beta-274I mutant cell line after 72 hrs by SRB assay; format: functional, cell-based; details: Homo sapiens, 1A9, 72 h
1A9/ptx-10 = test: Inhibition of growth in paclitaxel resistant 1A9-PTX10 F-beta-270V mutant cell line after 72 hrs by SRB assay; format: functional, cell-based; details: Homo sapiens, 1A9/ptx-10, 72 h
1A9 = test: Inhibition of growth in 1A9 cell line after 72 hrs; format: functional, cell-based; details: Homo sapiens, 1A9, 72 h

SMILES	IC50 (PC-3)	IC50 (A2780)	ED50 (Tubulin (Homo sapiens))	IC50 [1]	IC50 (1A9/ptx-10)	IC50 (1A9)
C=CCCOc1ccccc1[C@H](NC(=O)c1ccccc1)[C@@H](O)C(=O)O[C@H]1C[C@@]2(O)[C@@H](OC(=O)c3ccccc3)[C@@H]3[C@]4(OC(=O)C=C)CO[C@@H]4C[C@H](O)[C@@]3(C)C(=O)[C@H](OC(C)=O)C(=C1C)C2(C)C	> 13200 nM	19800 nM	2700 nM	–	–	–
C=CCc1ccccc1[C@H](NC(=O)c1ccccc1)[C@@H](O)C(=O)O[C@H]1C[C@@]2(O)[C@@H](OC(=O)c3ccccc3)[C@@H]3[C@]4(OC(=O)C=C)CO[C@@H]4C[C@H](O)[C@@]3(C)C(=O)[C@H](OC(C)=O)C(=C1C)C2(C)C	550 nM	1300 nM	1400 nM	–	–	–
CC(=O)O[C@H]1C(=O)[C@@]2(C)[C@@H]3[C@H](OC(=O)c4ccccc4)[C@]4(O)C[C@H](OC(=O)[C@H](O)[C@@H](NC(=O)c5ccccc5)c5ccccc5OCCCCCCC(=O)O[C@]35CO[C@@H]5C[C@@H]2O)C(C)=C1C4(C)C	390 nM	2000 nM	850 nM	–	–	–
CC(=O)O[C@H]1C(=O)[C@@]2(C)[C@@H]3[C@H](OC(=O)c4ccccc4)[C@]4(O)C[C@H](OC(=O)[C@H](O)[C@@H](NC(=O)OC(C)(C)C)c5ccccc5/C=C/CC(=O)O[C@]35CO[C@@H]5C[C@@H]2O)C(C)=C1C4(C)C	3.2 nM	1.4 nM	490 nM	–	–	–
CC(=O)O[C@H]1C(=O)[C@@]2(C)[C@@H]3[C@H](OC(=O)c4ccccc4)[C@]4(O)C[C@H](OC(=O)[C@H](O)[C@@H](NC(=O)c5ccccc5)c5cccc(c5)OCCCCCC(=O)O[C@]35CO[C@@H]5C[C@@H]2O)C(C)=C1C4(C)C	1000 nM	3600 nM	3400 nM	–	–	–
COc1cccc(C(=O)O[C@H]2[C@@H]3[C@]45CO[C@@H]4C[C@H](O)[C@@]3(C)C(=O)[C@H](OC(C)=O)C3=C(C)[C@H](C[C@]2(O)C3(C)C)OC(=O)[C@H](O)[C@@H](NC(=O)OC(C)(C)C)c2ccccc2CCCC(=O)O5)c1	1.3 nM	0.49 nM	220 nM	–	–	–
CC(=O)O[C@H]1C(=O)[C@@]2(C)[C@@H]3[C@H](OC(=O)c4ccccc4)[C@]4(O)C[C@H](OC(=O)[C@H](O)[C@@H](NC(=O)c5ccccc5)c5cccc(c5)OC/C=C\C(=O)O[C@]35CO[C@@H]5C[C@@H]2O)C(C)=C1C4(C)C	580 nM	6300 nM	4600 nM	–	–	–
CC(=O)O[C@H]1C(=O)[C@@]2(C)[C@@H]3[C@H](OC(=O)c4ccccc4)[C@]4(O)C[C@H](OC(=O)[C@H](O)[C@@H](NC(=O)c5ccccc5)c5ccccc5OCCCCCC(=O)O[C@]35CO[C@@H]5C[C@@H]2O)C(C)=C1C4(C)C	51 nM	980 nM	760 nM	–	–	–
C=CCOc1cccc([C@H](NC(=O)c2ccccc2)[C@@H](O)C(=O)O[C@H]2C[C@@]3(O)[C@@H](OC(=O)c4ccccc4)[C@@H]4[C@]5(OC(=O)C=C)CO[C@@H]5C[C@H](O)[C@@]4(C)C(=O)[C@H](OC(C)=O)C(=C2C)C3(C)C)c1	550 nM	1900 nM	1000 nM	–	–	–
CC(=O)O[C@H]1C(=O)[C@@]2(C)[C@@H]3[C@H](OC(=O)c4ccccc4)[C@]4(O)C[C@H](OC(=O)[C@H](O)[C@@H](NC(=O)c5ccccc5)c5ccccc5OCCCCC(=O)O[C@]35CO[C@@H]5C[C@@H]2O)C(C)=C1C4(C)C	13 nM	28 nM	230 nM	–	–	–
COc1cccc(C(=O)O[C@H]2[C@@H]3[C@]45CO[C@@H]4C[C@H](O)[C@@]3(C)C(=O)[C@H](OC(C)=O)C3=C(C)[C@H](C[C@]2(O)C3(C)C)OC(=O)[C@H](O)[C@@H](NC(=O)c2ccccc2)c2ccccc2/C=C/CC(=O)O5)c1	6 nM	23.7 nM	570 nM	–	–	–
C=CCCCC(=O)O[C@@]12CO[C@@H]1C[C@H](O)[C@@]1(C)C(=O)[C@H](OC(C)=O)C3=C(C)[C@@H](OC(=O)[C@H](O)[C@@H](NC(=O)c4ccccc4)c4cccc(OCC=C)c4)C[C@@](O)([C@@H](OC(=O)c4ccccc4)[C@H]21)C3(C)C	4600 nM	7400 nM	2200 nM	–	–	–
COc1cccc(C(=O)O[C@H]2[C@@H]3[C@]45CO[C@@H]4C[C@H](O)[C@@]3(C)C(=O)[C@H](OC(C)=O)C3=C(C)[C@H](C[C@]2(O)C3(C)C)OC(=O)[C@H](O)[C@@H](NC(=O)c2ccccc2)c2ccccc2CCCC(=O)O5)c1	–	23.1 nM	–	–	–	–
C=CCCC(=O)O[C@@]12CO[C@@H]1C[C@H](O)[C@@]1(C)C(=O)[C@H](OC(C)=O)C3=C(C)[C@@H](OC(=O)[C@H](O)[C@@H](NC(=O)c4ccccc4)c4cccc(OCC=C)c4)C[C@@](O)([C@@H](OC(=O)c4ccccc4)[C@H]21)C3(C)C	2600 nM	2520 nM	1800 nM	–	–	–
CC(=O)O[C@H]1C(=O)[C@@]2(C)[C@@H]3[C@H](OC(=O)c4ccccc4)[C@]4(O)C[C@H](OC(=O)[C@H](O)[C@@H](NC(=O)c5ccccc5)c5ccccc5OC/C=C/CCCCC(=O)O[C@]35CO[C@@H]5C[C@@H]2O)C(C)=C1C4(C)C	500 nM	1840 nM	930 nM	–	–	–
CC(=O)O[C@H]1C(=O)[C@@]2(C)[C@@H]3[C@H](OC(=O)c4ccccc4)[C@]4(O)C[C@H](OC(=O)[C@H](O)[C@@H](NC(=O)c5ccccc5)c5ccccc5OC/C=C/CCC(=O)O[C@]35CO[C@@H]5C[C@@H]2O)C(C)=C1C4(C)C	55 nM	830 nM	900 nM	–	–	–
C=CCOc1ccccc1[C@H](NC(=O)c1ccccc1)[C@@H](O)C(=O)O[C@H]1C[C@@]2(O)[C@@H](OC(=O)c3ccccc3)[C@@H]3[C@]4(OC(=O)C=C)CO[C@@H]4C[C@H](O)[C@@]3(C)C(=O)[C@H](OC(C)=O)C(=C1C)C2(C)C	2800 nM	17800 nM	1200 nM	–	–	–
COc1cccc(C(=O)O[C@H]2[C@@H]3[C@]45CO[C@@H]4C[C@H](O)[C@@]3(C)C(=O)[C@H](OC(C)=O)C3=C(C)[C@H](C[C@]2(O)C3(C)C)OC(=O)[C@H](O)[C@@H](NC(=O)c2ccccc2)c2ccccc2C/C=C/C(=O)O5)c1	8.2 nM	17.7 nM	220 nM	–	–	–
COc1cccc(C(=O)O[C@H]2[C@@H]3[C@]45CO[C@@H]4C[C@H](O)[C@@]3(C)C(=O)[C@H](OC(C)=O)C3=C(C)[C@H](C[C@]2(O)C3(C)C)OC(=O)[C@H](O)[C@@H](NC(=O)OC(C)(C)C)c2ccccc2/C=C/CC(=O)O5)c1	11 nM	> 6 nM	350 nM	–	–	–
C=CC(=O)O[C@@]12CO[C@@H]1C[C@H](O)[C@@]1(C)C(=O)[C@H](OC(C)=O)C3=C(C)[C@@H](OC(=O)[C@H](O)[C@@H](NC(=O)c4ccccc4)c4ccccc4C=C)C[C@@](O)([C@@H](OC(=O)c4ccccc4)[C@H]21)C3(C)C	275 nM	1600 nM	1400 nM	–	–	–
CC(=O)O[C@H]1C(=O)[C@@]2(C)[C@@H]3[C@H](OC(=O)c4ccccc4)[C@]4(O)C[C@H](OC(=O)[C@H](O)[C@@H](NC(=O)c5ccccc5)c5cccc(c5)CCCCC(=O)O[C@]35CO[C@@H]5C[C@@H]2O)C(C)=C1C4(C)C	570 nM	8800 nM	1400 nM	–	–	–
CC(=O)O[C@H]1C(=O)[C@@]2(C)[C@@H]3[C@H](OC(=O)c4ccccc4)[C@]4(O)C[C@H](OC(=O)[C@H](O)[C@@H](NC(=O)OC(C)(C)C)c5ccccc5CCCC(=O)O[C@]35CO[C@@H]5C[C@@H]2O)C(C)=C1C4(C)C	1.5 nM	0.65 nM	180 nM	–	–	–
C=CC(=O)O[C@@]12CO[C@@H]1C[C@H](O)[C@@]1(C)C(=O)[C@H](OC(C)=O)C3=C(C)[C@@H](OC(=O)[C@H](O)[C@@H](NC(=O)c4ccccc4)c4cccc(C=C)c4)C[C@@](O)([C@@H](OC(=O)c4ccccc4)[C@H]21)C3(C)C	320 nM	1700 nM	1000 nM	–	–	–
CC(=O)O[C@H]1C(=O)[C@@]2(C)[C@@H]3[C@H](OC(=O)c4ccccc4)[C@]4(O)C[C@H](OC(=O)[C@H](O)[C@@H](NC(=O)c5ccccc5)c5ccccc5/C=C/CC(=O)O[C@]35CO[C@@H]5C[C@@H]2O)C(C)=C1C4(C)C	3.1 nM	0.5 nM	330 nM	–	–	–
CC(=O)O[C@H]1C(=O)[C@@]2(C)[C@@H]3[C@H](OC(=O)c4ccccc4)[C@]4(O)C[C@H](OC(=O)[C@H](O)[C@@H](NC(=O)c5ccccc5)c5cccc(c5)OCCCC(=O)O[C@]35CO[C@@H]5C[C@@H]2O)C(C)=C1C4(C)C	53 nM	700 nM	1400 nM	–	–	–
CC(=O)O[C@H]1C(=O)[C@@]2(C)[C@@H]3[C@H](OC(=O)c4ccccc4)[C@]4(O)C[C@H](OC(=O)[C@H](O)[C@@H](NC(=O)c5ccccc5)c5ccccc5OC/C=C/CCCC(=O)O[C@]35CO[C@@H]5C[C@@H]2O)C(C)=C1C4(C)C	90 nM	440 nM	530 nM	–	–	–
CC(=O)O[C@H]1C(=O)[C@@]2(C)[C@H]([C@H](OC(=O)c3ccccc3)[C@]3(O)C[C@H](OC(=O)[C@H](O)[C@@H](NC(=O)c4ccccc4)c4ccccc4)C(C)=C1C3(C)C)[C@]1(OC(C)=O)CO[C@@H]1C[C@@H]2O [PACLITAXEL]	5 nM	–	500 nM	21.5 nM	157 nM	4.8 nM
